The source of these data is article PMC11542020 (Blood Cancer Journal, 2024).

Like-named read-outs stand apart in the source and are kept apart here.

For series [1], the system named is T-ALL PDX (ALL-8). The series can be described thus: In vivo relapsed/refractory therapy comparison. On the set-up: species or system human.
Series [2] relates to T-ALL PDX (ALL-31). The conditions noted are these: OBI-3424 2.5 mg/kg, PR-104 200 mg/kg; cited from earlier work.
The subject of series [3] is T-ALL PDX (ALL-8). The following applies: OBI-3424 2.5 mg/kg, PR-104 200 mg/kg; cited from earlier work.
The test system of another series is T-ALL PDXs. Briefly: Ex vivo cytotoxicity assay. It is filed as cell-based, human. In a few lines: (§1)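 Patient-derived xenograft leukemia cells were cultured ex vivo in AIM V medium at a density optimized for each xenograft (1–5 × 10⁶ cells per mL). ALL-11 cells were lentivirally transduced with AKR1C3 or with empty vector. Viability was read by resazurin or CellTiter-Glo. IC₅₀ was interpolated from nonlinear regression curves, with three biological experiments.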

A further series concerns B-ALL PDXs. Briefly: Ex vivo cytotoxicity assay. It counts as cell-based, human. In a few lines: as §1
Series [4] can be described thus: ACHM-025 pharmacokinetic analysis of murine plasma. It counts as in vivo. The conditions noted are these: female, NSG, mouse, ip, 25 mg/kg, across the dose levels 5, 10, 25 mg/kg IP.
In series [5] the test system is T-ALL PDX (ALL-31). The series can be described thus: In vivo efficacy, conventional study, T-ALL PDX ALL-31 in NSG mice. Also noted: species or system human. The conditions noted are these: 25 mg/kg IP Days 0, 7, 14.
For series [6], the system named is T-ALL PDX (ALL-8). The series can be described thus: In vivo consolidation therapy comparison, ALL-8 in NSG mice. Also noted: species or system human. Summed up: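 ALL-8-engrafted mice received test compound 5 mg/kg IP on Days 0 and 7, alone or with Ara-C and 6-mercaptopurine (each 12.5 mg/kg IP, Days 0–4 and 7–11). Comparators were cyclophosphamide (75 mg/kg IP, Days 0 and 7) and vehicle. Human CD45⁺ in PB was tracked over time. At Day 28, or at event for vehicle, PB, BM and spleen were assessed as % huCD45⁺ of mouse CD45⁺ (3 mice).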

For series [7], the system named is T-ALL PDX (ALL-8). The series can be described thus: In vivo dose response study, conventional, T-ALL PDX ALL-8 in NSG mice. On the set-up: species or system human.
The test system of series [8] is ALL-11/EV. Briefly: In vivo efficacy against ALL-11/EV in mice. Also noted: species or system human. The conditions noted are these: 25 mg/kg IP Days 0, 7, 14. In a few lines:
(§2)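 Mice engrafted with the patient-derived xenograft were dosed IP and their peripheral blood % human CD45⁺ was monitored. An event was defined as huCD45⁺ >25% in PB. Event-free survival of treated and vehicle cohorts was compared as T-C and T/C. Studies used either n = 6 mice per treatment or single-mouse testing (n = 1).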

Series [9] can be described thus: Plasma protein binding. It is filed as in vitro ADME. The following applies: human.
Series [10] has as its system ALL-11/AKR1C3. Briefly: In vivo efficacy against ALL-11/AKR1C3 in mice. Also noted: species or system human. The conditions noted are these: 25 mg/kg IP Days 0, 7, 14. In a few lines: as §2
The subject of another series is 25 T-ALL PDXs. Briefly: In vivo single mouse trial. The following applies: 25 mg/kg IP Days 0, 7, 14. On the set-up: species or system human.
Series [11] is described as follows: ACHM-025 pharmacokinetic analysis of murine brain. It is filed as in vivo. The following applies: female, NSG, mouse, intraperitoneal, 25 mg/kg.
Series [12] has as its system ALL-11/AKR1C3. The series can be described thus: Ex vivo cytotoxicity assay on ALL-11 PDX overexpressing AKR1C3. It counts as cell-based. The following applies: Homo sapiens, 48 h. In a few lines: as §1
Series [13] relates to ALL-11/EV. Briefly: Ex vivo cytotoxicity assay on ALL-11 PDX empty vector. It is filed as cell-based. The conditions noted are these: Homo sapiens, 48 h. Summed up:
as §1

Series [14] is described as follows: Plasma protein binding. The following applies: mouse. It counts as in vitro ADME.
Series [15] in a line: ACHM-025 tolerability in naïve immunodeficient mice. It is filed as in vivo, mouse. The following applies: 25 mg/kg via IP weekly ×3.
In series [16] the test system is T-ALL PDX (ALL-8). Briefly: Minimal residual disease. It counts as in vivo, human. The conditions noted are these: not within the quantitative range of the assay.
Series [17] can be described thus: Preliminary tolerability studies in cynomolgus monkeys. It is filed as in vivo, cynomolgus monkey.
Series [18] has as its system T-ALL PDX (ALL-8). Briefly: Histopathologic analysis of mouse skull and brain to assess tumor burden. It is filed as in vivo, human. The following applies: 10 mg/kg IP Days 0, 7, 14.
Setting [19] is: ACHM-025 10 mg/kg IP Days 0, 7, 14, nelarabine 125 mg/kg IP Days 0–4, 14–18, alone or combined.

In the case of `COc1nc(N)nc2c1ncn2[C@@H]1O[C@H](CO)[C@@H](O)[C@@H]1O` [Nelarabine, nelarabine, reference compound], in the series on T-ALL PDX (ALL-8) [1] (setting [19]), the “EFS (median event free survival)” value amounted to 28.4 days, the T-C is 19.1 days and the T/C is recorded as 3.1 days. For the same compound, in the series on T-ALL PDX (ALL-8) [1] (nelarabine 125 mg/kg IP Days 0–4, 14–18), the “human leukemia levels in the PB, BM or spleen at Day 28” value is “did not significantly decrease”.

In the case of `CS(=O)(=O)OCCN(CCBr)c1c(C(=O)NCCOP(=O)(O)O)cc([N+](=O)[O-])cc1[N+](=O)[O-]` [PR-104], the “delay of leukemia progression” value with T-ALL PDX (ALL-31) [2] is given as 44.4 days; in the series with T-ALL PDX (ALL-8) [3] it was 54.3 days.

The IC50 is the concentration that gives 50% inhibition. With `CS(=O)(=O)OCCN(CCBr)c1c(C(=O)NCCO)cc([N+](=O)[O-])cc1[N+](=O)[O-]` [PR-104A, reference compound], the IC50 came out at 1800 nM in the series on T-ALL PDXs (read-out: Median IC50, median of T-ALL PDXs) and 26600 nM with B-ALL PDXs (read-out: Median IC50, median of B-ALL PDXs).

As usually defined, the Cmax is the highest concentration seen after dosing. For orientation: AUC(0-inf) means the area under the concentration-time curve extrapolated to infinity. A lower AUC(0-inf) goes with less exposure. What is called fraction unbound is the share of the substance not bound to proteins or other matrix. With `CN1CCN(S(=O)(=O)c2cc([N+](=O)[O-])ccc2N(CCOS(C)(=O)=O)CCOS(C)(=O)=O)CC1` [ACHM-025, ((2-((4-methylpiperazin-1-yl)sulfonyl)-4-nitrophenyl)azanediyl)bis(ethane-2,1-diyl) dimethanesulfonate], the Cmax in series [4] (Cmax) is 1600 to 9300 nM. Moreover, the AUC(0-inf) in series [4] (total plasma exposure (AUC0-inf)) fell in the range of 0.5 to 3.3 µM·h. For the same compound, the “Median EFS” value in the series with T-ALL PDX (ALL-31) [5] is listed as over 332 days. Moreover, the “human leukemia cells in the murine peripheral blood (PB)” value in the series with T-ALL PDX (ALL-31) [5] is listed as under 1%. Moreover, in the series with T-ALL PDX (ALL-31) [5], the “mice that did not relapse over the >300-day observation period following the last treatment” value is listed as 3 out of 5. For the same compound, the “time for which human leukemia cells in PB <1% was maintained” value in the series on T-ALL PDX (ALL-31) [5] turned out to be 10 consecutive weeks. Moreover, in the series with T-ALL PDX (ALL-8) [6] (ACHM-025 5 mg/kg IP Days 0, 7), the “human leukemia levels in the PB, BM and spleen at Day 28” value was “undetectable levels”. Moreover, the “human leukemia cells in the murine PB” value in the series with T-ALL PDX (ALL-8) [6] (ACHM-025 5 mg/kg IP Days 0, 7, for six consecutive weeks) is under 1%. Besides, the ORM entry with T-ALL PDX (ALL-8) [7] (10 mg/kg IP Days 0, 7, 14) is given as “MCRs”; with T-ALL PDX (ALL-8) [7] (15 mg/kg IP Days 0, 7, 14) it was “MCRs”; in the series with T-ALL PDX (ALL-8) [7] (25 mg/kg IP Days 0, 7, 14) it was “MCRs”; in the series with T-ALL PDX (ALL-8) [1] (setting [19]), “MCRs”. For the same compound, the “mice with no detectable human leukemia cells in the PB at 250 days after the last treatment” value in the series on T-ALL PDX (ALL-8) [7] (25 mg/kg IP Days 0, 7, 14) is listed as 5 out of 6. Moreover, the “human leukemia cells in the PB, BM, spleen, kidney or liver at Day 28” value in the series with T-ALL PDX (ALL-8) [7] (any of the three doses (10, 15 or 25 mg/kg)) was “no detectable human leukemia cells”. The figures for the “Treated EFS” value with ALL-11/EV [8] and in the series with ALL-11/AKR1C3 [10] were 49.1 days and 104 days, respectively. Also, the IC50 in the series with T-ALL PDXs (Homo sapiens, 48 h, read-out: Median IC50, median of 6 T-ALL PDXs, 48 h) was found to be 29 nM; in the series with ALL-11/AKR1C3 [12], 13.1 nM; in the series with ALL-11/EV [13], 1260 nM; with B-ALL PDXs (Homo sapiens, 48 h, read-out: Median IC50, median of 6 B-ALL PDXs, 48 h) it was 840 nM. Besides, the fraction unbound at 5 µmol/L in the series “Plasma protein binding [9]” was 0.646; in the series “Plasma protein binding [14]” it was 0.569. The “PDXs that did not reach event during the 250 day monitoring period following the final treatment” value with 25 T-ALL PDXs was 7/25. This compound came in with a concentration at 0.25 h in series [11] of 140 nM. The Tolerability result in series [15] is on record as “well tolerated”. Also, the “MRD in BM samples at Day 28 (PCR-based assay)” value with T-ALL PDX (ALL-8) [16] is given as “MRD positive”. In addition, the “human leukemia cells in the BM at Day 28 by flow cytometry” value in the series with T-ALL PDX (ALL-8) [1] is “no detectable human leukemia cells”. In addition, the “EFS (median event free survival)” value in the series on T-ALL PDX (ALL-8) [1] (setting [19]) was determined as 207 days. Further, the T-C in the series with T-ALL PDX (ALL-8) [1] (setting [19]) was determined as 198 days. The T/C in the series on T-ALL PDX (ALL-8) [1] (setting [19]) came to 22.5 days. Moreover, the single dose-limiting toxicity entry in series [17] (0.6 mg/kg) is listed as “neutropenia”. Moreover, the “all other hematological, clinical chemistry, urinalysis and histopathology parameters” value in [17] (2.0 mg/kg, the highest dose tested) is “within normal range”. Further, the well tolerated doses in series [17] (preliminary studies) is on record as at most 0.5 mg/kg. The “leukemic infiltration of the calvarial bone marrow at Day 28 (H&E, TdT)” value in the series with T-ALL PDX (ALL-8) [18] is reported as “no observable leukemic infiltration”.
